# From PubChem
# An excerpt weighted towards active compounds, which were near 1.4% of everything screened.
# FN deposit inh = inhibitors of fibronectin matrix deposition, primary screen, AH1F cells, Alexa488-fibronectin fluorescence, plate reader | inhibition, % at 12.6 µM | 0.086% of 350,000 active | AH1F fibroblasts, overnight;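 active = mean inhibition across replicates of 30% or more, regardless of how many single replicates reach that level; inconclusive = mean under 30% yet at least half of replicates reach 30%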;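 also: positive control wells lacked labelled fibronectin entirely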
#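 Material: AH1F fibroblast monolayer depositing Alexa488-labelled fibronectin into matrix | Input: 10000 AH1F cells/well | Medium: DMEM plus 2% serum, read in PBS | Reagent: Alexa488-fibronectin, 24 nM final in well | Compound dosing: One dose per compound, pinned | Schedule: 1 h adhesion, overnight exposure | Measured by: Fluorescence at 485 nm excitation, 525 nm emission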
# PDI turbidity = inhibitors of human PDI, primary screen, biochemical, turbidity, single point, plate reader; Protein disulfide-isomerase (Homo sapiens), P07237; PDI insulin aggregation turbidity, A650, 90 min; inhibition, % at 10 µM; 0.052% of 350,000 active;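 active = mean inhibition across replicates of 30% or more, whatever share of single replicates reach that level; inconclusive = mean inhibition below 30% while every single replicate reaches 30%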
# ERp5 block = inhibitors of ERp5-driven insulin aggregation, primary screen, biochemical, turbidity, absorbance 650 nm, single point. Protein disulfide-isomerase A6 (Homo sapiens), Q15084. 90 min. inhibition, % at 9.99 µM. 0.05% of 350,000 active. AID 651711, 2012;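 active = mean replicate inhibition above about 25%, with every replicate also reaching it, limit read from the data, passing the limit was not always enough; inconclusive = only one of those two criteria met; inactive = neither criterion met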
# Target sequence (Q15084 whole entry, looked up): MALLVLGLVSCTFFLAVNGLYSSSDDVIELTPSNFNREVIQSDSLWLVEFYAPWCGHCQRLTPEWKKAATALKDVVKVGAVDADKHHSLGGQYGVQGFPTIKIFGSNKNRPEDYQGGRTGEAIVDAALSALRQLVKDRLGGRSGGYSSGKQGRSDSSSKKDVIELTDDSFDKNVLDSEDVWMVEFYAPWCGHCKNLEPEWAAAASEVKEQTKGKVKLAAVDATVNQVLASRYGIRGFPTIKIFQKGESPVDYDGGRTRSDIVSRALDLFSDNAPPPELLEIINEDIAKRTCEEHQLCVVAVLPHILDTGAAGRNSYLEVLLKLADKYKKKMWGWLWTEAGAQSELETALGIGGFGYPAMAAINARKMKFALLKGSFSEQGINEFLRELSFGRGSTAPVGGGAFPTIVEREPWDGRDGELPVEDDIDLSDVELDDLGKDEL
# GSIS activator = GLuc luminescence reporter in INS-1E cells, primary screen for activators of glucose-dependent secretion of insulin. INS-1E GLuc reporter insulin secretion, 2-3 h. activation, % at 16.6 µM. 0.61% of 370,000 active;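 active = lowest replicate activation of at least 40%, so every replicate reaches that level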;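 also: 0% = median of neutral control wells and 100% = median of IBMX positive control wells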
# Env fusion inh = inhibitors of HIV-1 Env-driven cell-cell fusion, primary screen, HeLa-JRFL effector, CEM21 target cells, luciferase; inhibition, % at 12.3 µM; 1.1% of 360,000 active; AID 651610, 2012;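 active = mean replicate inhibition score of at least 50 and every replicate individually at or above 50; inconclusive = only one of the two criteria met; inactive = mean below 50 and not all replicates reaching 50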;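 also: 0% = plate neutral controls and 100% = maraviroc near 300 nM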
# The depositor's hits bear a star; ? = inconclusive; . = no result shown; [ ] = dose if it differs, or a comment.
SMILES,FN deposit inh,PDI turbidity,ERp5 block,GSIS activator,Env fusion inh
Cc1ccc(S(=O)(=O)Nc2ccc3c(c2)C(=O)N([C@@H](C)CO)C[C@H](C)[C@H](CN(C)C(=O)c2ccccc2)OCCCC[C@@H](C)O3)cc1,-8,.,-8,-12,-8[16.7 µM]
Cc1ccc(S(=O)(=O)c2ncccc2[N+](=O)[O-])cc1,-1,0,-1,65*,-13
COc1ccc(C(C)=O)cc1CC1(C)C(=O)Nc2ccc(OC(F)(F)F)cc21 (stereo not given),3,-7,3,-22,10
C[C@@H]1CN([C@@H](C)CO)C(=O)c2cc(NC(=O)Nc3ccc4c(c3)OCO4)ccc2O[C@@H](C)CCCCO[C@H]1CN(C)Cc1ccc(C(F)(F)F)cc1,.,.,0,-4,61*[16.7 µM]
COc1ccc(-c2ccc(/C=C3/C(=N)N4C=CSC4=NC3=O)o2)c([N+](=O)[O-])c1,1,-4,.,158*,-47
O=C(Nc1ccccc1N1CCOCC1)C1=NN(c2ccccc2)C(=O)CC1,.,5,5,50*,-17
CCCC(=O)Nc1ccc2c(c1)C(=O)N(C)[C@H]1CC[C@H](CC(=O)NCc3ccccc3F)O[C@H]1CO2,-1,.,.,-2,-4[16.7 µM]
Cc1ccc(Cn2nnc3c(=O)n(Cc4cccc(C)c4)cnc32)cc1,.,11,.,.,.
COc1ccc(-c2nnc(Nc3nc4c(OC)cccc4s3)o2)cc1,.,7,.,.,72*
CCn1c(=O)[nH]c(=O)c2c(N)c(C(=O)c3cc(F)ccc3F)sc21,12,-3,-4,55*,8
O=C(CN1C(=O)c2ccccc2C1=O)N1CCN(c2nnc(-c3ccccc3)c3ccccc23)CC1,5,-2,.,.,-30
OCC1OC(n2cnc3c(/C=C(\O)c4ccccc4)ncnc32)C(O)C1O (stereo not given),.,2,3,4,55*
COc1cc(NC(=O)c2c(-c3ccccc3Cl)noc2C)c2ncccc2c1,2,1,1,51*,25
O=C(C[C@@H]1CC[C@@H]2[C@H](COC[C@@H](O)CN2S(=O)(=O)c2cccc(Cl)c2)O1)N1CCCCC1,-6,.,0,7,6[16.7 µM]
CCCN(C)C[C@@H]1Oc2cc(-c3ccc(F)cc3)ccc2S(=O)(=O)N([C@@H](C)CO)C[C@@H]1C,.,.,32*,3,-13[16.7 µM]
CC(=O)N(C)C[C@H]1Oc2cc(C#Cc3cccc(F)c3)ccc2S(=O)(=O)N([C@H](C)CO)C[C@H]1C,10,.,3,-21,6[16.7 µM]
Cc1cc(/C=C(\C#N)C(=O)Nc2ccc(F)cc2)c(C)n1-c1ccc(N2CCOCC2)c([N+](=O)[O-])c1,-3,16,.,-9,85*
COc1cc(/C=C/C(=O)O)ccc1O,.,.,1,.,.
CCCC#Cc1cnc2c(c1)C(=O)N([C@@H](C)CO)C[C@H](C)[C@H](CN(C)Cc1ccccc1F)O2,.,.,.,-11,.
CCC(=O)Nc1ccc2c(c1)OC[C@@H](C)N(Cc1cccnc1)C[C@H](C)[C@H](OC)CN(C)C2=O,-3,.,10,0,.
COc1cc(C(F)(F)F)c(C(=O)NCc2cccc(Cl)c2)cn1,-2,13,7,48*,6
C[C@H](CO)N1C[C@H](C)[C@@H](CN(C)C(=O)Nc2ccc(C(F)(F)F)cc2)OCCCC[C@H](C)Oc2ccc(NS(=O)(=O)c3ccc(F)cc3)cc2C1=O,4,.,-3,13,70*[16.7 µM]
Cc1ccc(-n2ncc3c(N4CCN(c5ccccc5)CC4)ncnc32)c(C)c1,-5,4,-11,.,90*
Oc1ccc(Br)c(CN2CCN(c3ncc(Cc4ccccc4)cn3)CC2)c1,-6,.,3,11,29
C[C@@H]1CN([C@H](C)CO)C(=O)c2cc(NC(=O)Nc3ccc4c(c3)OCO4)ccc2O[C@H]1CN(C)Cc1ccncc1,6,15,-1,0,58*
SMILES,FN deposit inh,PDI turbidity,ERp5 block,GSIS activator,Env fusion inh
C[C@H]1CCCCO[C@@H](CN(C)C(=O)Nc2ccc(C(F)(F)F)cc2)[C@@H](C)CN([C@@H](C)CO)C(=O)c2cc(NS(=O)(=O)c3ccccc3)ccc2O1,0,.,-3,19,64*[16.7 µM]
C[C@@H]1CN([C@@H](C)CO)C(=O)c2cc(-c3ccncc3)cnc2O[C@H]1CN(C)C(=O)c1ccncc1,.,.,-2,5,-18[16.7 µM]
CCC(C)N(C(=O)COC(=O)c1cc([N+](=O)[O-])ccc1N)C1CCS(=O)(=O)C1 (stereo not given),.,-1,-2,-3,70*
CC(C)(C)CC(C)(C)NC(=S)Nc1ccc2nc(-c3ccccn3)c(-c3ccccn3)nc2c1,-1,0,.,.,58*
CCCNC(=O)N1C[C@H](O)COC[C@H]2O[C@@H](CC(=O)O)CC[C@@H]21,3,.,5,7,-15[16.7 µM]
CCOC(=O)c1nc(-c2ccccc2)oc1N(C)C,.,4,.,84*,.
Cc1nn(Cc2ccc(Cl)c(Cl)c2)c(C)c1NC(=O)c1noc2c1CCCCC2,-19,-4,.,-36,56*
CC1(C)CC(=O)C=C(c2cccc3c2oc2ccccc23)C1,-6,3,4,2,72*
C[C@H](CO)N1C[C@H](C)[C@H](CN(C)CC2CCOCC2)Oc2ncc(C#CCc3ccccc3)cc2C1=O,.,.,29,-15,17[16.7 µM]
O=C(/C=C/c1ccco1)Nc1cccc(C(=O)Nc2ccccc2C(=O)O)c1,-2,18,3,2,88*
COc1ccc(C(O)(CCC(C)C)C(CN2CCOCC2)c2ccc(Cl)cc2)cc1 (stereo not given),-9,-7,-1,-33,?
CNC[C@H]1Oc2ccc(NS(=O)(=O)c3c(C)noc3C)cc2CC(=O)N([C@H](C)CO)C[C@@H]1C,-5,.,-4,1,-33[16.7 µM]
C[C@@H](O)C#Cc1cnc2c(c1)C(=O)N([C@@H](C)CO)C[C@H](C)[C@H](CN(C)Cc1ccc(-c3ccccc3)cc1)O2,-3,.,.,-10,-7[16.7 µM]
COc1ccc(-c2nnn(CC(=O)NCc3ccccc3)n2)cc1OC,4,2,.,.,1
CCOC(=O)c1cnc2c(cnn2C)c1Oc1ccc(OC)cc1,-4,-1,3,62*,17
C[C@H](CO)N1C[C@H](C)[C@H](CN(C)C(=O)Nc2cccc3ccccc23)Oc2ccc(NS(=O)(=O)c3ccc(F)cc3)cc2CC1=O,5,.,6,-15,-4[16.7 µM]
CCOc1ccc(N2C(=O)CC(S/C(N)=N/N=C/c3cccs3)C2=O)cc1 (stereo not given),4,-10,.,54*,-10
O=S(=O)(c1ccccc1)c1nc(-c2ccco2)oc1NCCN1CCOCC1,.,3,-1,-1,.
COc1ccc(S(=O)(=O)N2CCCCC2)cc1NC(=O)CN(C)C1CCCCC1,11,-6,6,-17,24
C[C@H]1CCCCO[C@H](CN(C)C(=O)Nc2ccc(C(F)(F)F)cc2)[C@@H](C)CN([C@@H](C)CO)C(=O)c2cc(NC(=O)Nc3ccc(C(F)(F)F)cc3)ccc2O1,-8,.,.,1,45[16.7 µM]
C[C@@H]1CCCCO[C@@H](CN(C)C(=O)C2CCCCC2)[C@H](C)CN([C@@H](C)CO)C(=O)c2cc(N(C)C)ccc2O1,.,.,1,-9,-16[16.7 µM]
